From ChEMBL document CHEMBL5034022, “Pharmacophore-Based Design of Phenyl-[hydroxycyclohexyl] Cycloalkyl-Carboxamide Mitofusin Activators with Improved Neuronal Activity” (J Med Chem, 2021)
Blank lines part the entries; values can stand above or below the molecule they belong to.

Legend:
[1] = MRT (0 to infinity) in overnight fasted CD-1 mouse total plasma at 50 mg/kg, po by HPLC analysis; type: ADME, organism-based
Method in brief: (§1)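 Overnight-fasted 7-9 week male CD-1 mice, food returned 4 h post-dose, given 50 mg/kg by oral gavage (5 mg/mL in 30% SBE-β-CD); plasma and brain (homogenized in MeOH/15 mM PBS) quenched with ACN internal-standard mix, HPLC; free levels calculated from mouse plasma and brain protein binding; mean ± SEM, 3 mice per time point.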

[2] = MRT (0 to infinity) in overnight fasted CD-1 mouse total brain at 50 mg/kg, po by HPLC analysis; type: ADME, organism-based; method in brief: as §1
[3] = Volume of distribution at steady state in CD-1 mouse at 10 mg/kg, iv administered as single dose by HPLC analysis; type: ADME, organism-based; conditions: in vivo, read-out: Vdss
Method in brief: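 Single 10 mg/kg IV dose of enantiomeric mixture in 10%DMSO/90%(30%HP-b-CD) to 7-9 week male CD-1 mice; plasma collected over time, proteins precipitated with ACN containing warfarin internal standard, analysed by HPLC; non-compartmental analysis; mean ± SEM, 3 mice per condition.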

[4] = Activation of Mitofusin in MFN2 deficient mouse MEF cells assessed as mitochondria elongation
[5] = Plasma protein binding in human assessed as bound fraction at 2 uM incubated for 120 mins by equilibrium dialysis method; type: ADME, cell-free; conditions: read-out: PPB (converted)
[6] = Plasma protein binding in mouse assessed as bound fraction at 2 uM measured after 120 mins by equilibrium dialysis method; type: ADME, cell-free; conditions: read-out: PPB (converted)
[7] = Tmax in non-fasted CD-1 mouse brain at 50 mg/kg, po by HPLC analysis; type: ADME, organism-based
Method in brief: (§2)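 Oral gavage 50 mg/kg (5 mg/mL in 10%DMSO/90%(30%HP-b-CD)) to non-fasted 7-9 week male CD-1 mice; brain, spinal cord and sciatic nerve homogenized in water, diluted in control mouse plasma, ACN precipitation with warfarin internal standard, HPLC; non-compartmental time-concentration analysis; 3 mice per condition.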

[8] = Tmax in non-fasted CD-1 mouse spinal cord at 50 mg/kg, po by HPLC analysis; type: ADME, organism-based; method in brief: as §2
[9] = Tmax in non-fasted CD-1 mouse right sciatic nerve at 50 mg/kg, po by HPLC analysis; type: ADME, organism-based; method in brief: as §2
[10] = Tmax in non-fasted CD-1 mouse left sciatic nerve at 50 mg/kg, po by HPLC analysis; type: ADME, organism-based; method in brief: as §2

MRT inf [1]: 60.6 min | MRT inf [2]: 57.5 min
Compound: O=C(CCCCCc1ccccc1)N[C@H]1CC[C@H](O)CC1

Vd [3]: 0.6 L/kg
Compound: O=C(N[C@H]1CC[C@H](O)CC1)C1CC1CCCc1ccccc1 (some centres not stated)

EC50 [4]: 15.3 nM | fraction unbound at 2 h, 2 µM [5]: 0.0075 | fraction unbound at 2 h, 2 µM [6]: 0.012
Compound: O=C(N[C@H]1CC[C@H](O)CC1)C1CCC(CCCc2ccccc2)C1 (some centres not stated)

Tmax [7]: 30 min | Tmax [8]: 30 min | Tmax [9]: 30 min | Tmax [10]: 30 min | MRT inf [1]: 115 min | MRT inf [2]: 119 min
Compound: O=C(N[C@H]1CC[C@H](O)CC1)[C@@H]1C[C@H]1CCCc1ccccc1
